From PubChem BioAssay come the findings set out here.

A short description of experiment [1]: SK-BR-3 cell growth inhibitors, pilot screen, 24 h, human (AID 572;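 active = viability at or below 10% of carrier control in both of two separate runs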;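 note: compound exposure lasted between 18 and 24 h rather than exactly 24 h; 100% = carrier-treated control wells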). Particulars: SK-BR-3 viability, CellTiter-Glo luminescence, at 10 µM, stronger effect = lower value.
Experiment [2] is described as follows: HUVEC growth inhibition – cell-based, human, primary screen (AID 575;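 active = viability at or below 30% in both replicate assays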;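 note: 100% = median of untreated cell wells with 0.1% DMSO on each plate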). Particulars: HUVEC proliferation, CellTiter-Glo luminescence, 72 h; at 10 µM; stronger effect = lower value. The method in brief:
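system = HUVEC primary cells | amount = 1250 cells/well | buffer or medium = supplemented EBM, 2% fetal bovine serum | dosing = single-point 10 µM, DMSO 0.1% final | times = 72 h compound incubation | detection = CTG luminescence | read-out = % viability relative to median vehicle-well signal on each plate | control set = vehicle and MePR control wells | format = collagen-coated 384-well format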
A general note: In ATP-based viability assays light output follows the ATP content of the culture.

Experiment [3] can be described thus: growth inhibitors of H69AR lung tumor, primary screen, human, duplicate replicates (AID 580;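 active = viability at or under a set limit in both replicates, limit being median viability minus 3 SD, cut at about 48% in these data, passing the limit was not always enough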;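 note: 100% = mean luminescence of untreated wells and 0% = no signal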). Particulars: H69AR lung tumor cells viability, ATP luminescence, 72 h; at 10 µM; stronger effect = lower value.
Experiment [4] can be described thus: reversal of MRP1-mediated doxorubicin resistance, pilot screen, H69AR cells, doxorubicin co-treatment (AID 601;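 active = viability loss from added drug above about 55%, and viability with drug at most 40%, in both replicates, limit read from the data, passing the limit was not always enough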). Particulars: CellTiter-Glo, 72 h, at 10 µM; for differential viability (reversal): stronger effect = higher value.
The nature of experiment [5]: 384-well plate pilot, post-Golgi transport modulator project, inhibition of yeast transport mutant growth (AID 636; in the data active = inhibition above about 31%). Particulars: absorbance 615 nm, about 18 h, stronger effect = higher value.
Experiment [6] in a line: growth suppression of yeast trafficking mutant, preliminary HTS, modulators of trafficking downstream of Golgi apparatus project, 1536-format plate, OD 615 nm (AID 637). Particulars: yeast transport mutant growth, absorbance 615 nm, 18 h; stronger effect = higher value.
The mark [7] stands for this setting: H69AR cells + 2 uM doxorubicin, measured here: viability with 2 uM doxorubicin, stronger effect = lower value.
Setting [8] is: H69AR cells, compound alone cytotoxicity.

The term viability denotes a read-out of living cells in per cent, often relative to untreated cells. For orientation: inhibition means the relative decrease from the control value, in per cent.

Activity calls are given as the source filed them. Cut-off read from the data, not from the text of the source, unless noted: active = inhibition above about 30%; inactive = the rest.

Consider `c1ccc(-c2cnc(CSc3ncnc4sccc34)o2)cc1`, for which the viability in experiment [1] is 94% (inactive); in experiment [2], 90.7% (inactive); in experiment [3] it was 96.9% (inactive); in experiment [4] (setting [7]), 82.2%; in experiment [4] (setting [8]) it was 96.9%. For the same molecule, the differential viability (reversal) in experiment [4] (H69AR cells + 2 uM doxorubicin) is 14.7% (inactive). Moreover, the inhibition was -5.68% (inactive) in experiment [5] and -5.82% (inactive) in experiment [6].
Consider `CS(=O)(=O)NCC(c1cccnc1)N1CCN(c2ccc(F)cc2)CC1` (centres undefined), for which the viability in experiment [1] was 107% (inactive); in experiment [2], 113% (inactive); in experiment [3], 92.2% (inactive); in experiment [4] (setting [7]), 91.3%; in experiment [4] (setting [8]) it was 92.2%. Also, the differential viability (reversal) in experiment [4] (H69AR cells + 2 uM doxorubicin) is 0.865% (inactive). For the same molecule, the inhibition is -1.89% (inactive) in experiment [5] and -3.45% (inactive) in experiment [6].
As to `COC(=O)CN(Cc1ccco1)S(=O)(=O)c1ccccc1`, the viability in experiment [1] was 98% (inactive); in experiment [2] it was 102% (inactive); in experiment [3], 77.6% (inactive); in experiment [4] (setting [7]) it was 80.9%; in experiment [4] (setting [8]), 77.6%. In addition, the differential viability (reversal) in experiment [4] (H69AR cells + 2 uM doxorubicin) is -3.33% (inactive). For the same molecule, the inhibition in experiment [5] is -2.67% (inactive); in experiment [6] it was -0.91% (inactive).
Take `C=CCn1c(SCC(=O)c2ccccc2)nnc1-c1ccc2c(c1)OCO2`: the viability in experiment [1] was 97% (inactive); in experiment [2] it was 107% (inactive); in experiment [3], 100% (inactive); in experiment [4] (setting [7]) it was 103%; in experiment [4] (setting [8]), 100%. Further, the differential viability (reversal) in experiment [4] (H69AR cells + 2 uM doxorubicin) was -2.68% (inactive). Also, the inhibition in experiment [5] is -1.78% (inactive); in experiment [6], -3.06% (inactive).
For `CN1CCC(=C2c3ccccc3C=Cc3ccccc32)CC1`, the viability in experiment [1] was 100% (inactive); in experiment [2] it was 52.6% (inactive); in experiment [3] it was 82.4% (inactive); in experiment [4] (setting [7]), 73.4%; in experiment [4] (setting [8]), 82.4%. The differential viability (reversal) in experiment [4] (H69AR cells + 2 uM doxorubicin) was 9.07% (inactive). Besides, the inhibition in experiment [5] is -0.65% (inactive); in experiment [6], 1% (inactive).
For the molecule `CC(=O)Nc1nc(C)c(-c2csc(Nc3ccc(O)cc3)n2)s1`, the viability in experiment [1] was 114% (inactive); in experiment [2], 19.7% (active); in experiment [3] it was 13.3% (active); in experiment [4] (setting [7]), 18.6%; in experiment [4] (setting [8]), 13.3%. Further, the differential viability (reversal) in experiment [4] (H69AR cells + 2 uM doxorubicin) was -5.39% (inactive). Further, the inhibition was -3.95% (inactive) in experiment [5] and -6.13% (inactive) in experiment [6].
As for `CN1CCN(C(=O)NC2CCCN2S(=O)(=O)c2ccc(Cl)cc2)CC1` (centres undefined), the viability was 100% (inactive) in experiment [1]; 96.4% (inactive) in experiment [2]; 88.9% (inactive) in experiment [3]; 89.6% in experiment [4] (setting [7]); 88.9% in experiment [4] (setting [8]). Besides, the differential viability (reversal) in experiment [4] (H69AR cells + 2 uM doxorubicin) was -0.73% (inactive). Besides, the results for the inhibition in experiment [5] and in experiment [6] were -1.1% (inactive) and -4.68% (inactive), respectively.
Take `NC(=O)c1ccsc1NC(=O)COC(=O)Cc1ccsc1`: the viability in experiment [1] was 87% (inactive); in experiment [2] it was 100% (inactive); in experiment [3] it was 110% (inactive); in experiment [4] (setting [7]), 110%; in experiment [4] (setting [8]), 110%. Moreover, the differential viability (reversal) in experiment [4] (H69AR cells + 2 uM doxorubicin) is -0.11% (inactive). In addition, the inhibition in experiment [5] is -4.25% (inactive); in experiment [6] it was 1.27% (inactive).
In the case of `Cc1csc(NC(=O)C2CCCO2)n1` (centres undefined), the viability is 87% (inactive) in experiment [1]; 86.9% (inactive) in experiment [2]; 91.4% (inactive) in experiment [3]; 81.4% in experiment [4] (setting [7]); 91.4% in experiment [4] (setting [8]). Further, the differential viability (reversal) in experiment [4] (H69AR cells + 2 uM doxorubicin) is 9.97% (inactive). The inhibition in experiment [5] was -4.16% (inactive); in experiment [6], 10.3% (inactive).
`Cc1cc(S(=O)(=O)N2CCN(c3ccccc3C)CC2)ccc1F`: the viability is 89% (inactive) in experiment [1]; 90.1% (inactive) in experiment [2]; 79.5% (inactive) in experiment [3]; 79.8% in experiment [4] (setting [7]); 79.5% in experiment [4] (setting [8]). Besides, the differential viability (reversal) in experiment [4] (H69AR cells + 2 uM doxorubicin) was -0.315% (inactive). Further, the inhibition in experiment [5] is -0.78% (inactive); in experiment [6] it was 4.59% (inactive).
As to `Cc1nc(CNS(=O)(=O)c2cccc(F)c2)cs1`, the viability in experiment [1] was 64% (inactive); in experiment [2], 93.3% (inactive); in experiment [3] it was 91.4% (inactive); in experiment [4] (setting [7]), 90.1%; in experiment [4] (setting [8]), 91.4%. Further, in experiment [4] (H69AR cells + 2 uM doxorubicin), the differential viability (reversal) was 1.23% (inactive). In addition, the inhibition in experiment [5] was -1.95% (inactive); in experiment [6], 12.1% (inactive).
Regarding `O=C(NCC1CCCO1)C1CCC(CNS(=O)(=O)c2ccccc2)CC1` (centres undefined), the viability was 101% (inactive) in experiment [1]; 81.6% (inactive) in experiment [2]; 90.3% (inactive) in experiment [3]; 84.8% in experiment [4] (setting [7]); 90.3% in experiment [4] (setting [8]). Moreover, the differential viability (reversal) in experiment [4] (H69AR cells + 2 uM doxorubicin) was 5.42% (inactive). Moreover, the inhibition in experiment [5] was 1.95% (inactive); in experiment [6] it was -1.31% (inactive).
Turning to `O=C(NCc1ccccc1)C1CCCN(S(=O)(=O)c2cccnc2)C1` (centres undefined), the viability was 92% (inactive) in experiment [1]; 95.5% (inactive) in experiment [2]; 99% (inactive) in experiment [3]; 92.8% in experiment [4] (setting [7]); 99% in experiment [4] (setting [8]). In addition, the differential viability (reversal) in experiment [4] (H69AR cells + 2 uM doxorubicin) was 6.21% (inactive). The inhibition in experiment [5] was -4.66% (inactive); in experiment [6] it was -3.81% (inactive).
